Test results taken from ChEMBL document CHEMBL1152809, “Structure-activity relationships of orotidine-5'-monophosphate decarboxylase inhibitors as anticancer agents” (J Med Chem, 2009).
Activity calls are given as the source filed them. The calls are words filed in the database; no cut-off is given here.

Key:
[1] = system: OCI-AML2; test: Antitumor activity against human OCI-AML2 cells after 3 days by WST1 assay; assay type: functional, cell-based; conditions: OCI-AML2, 72 h
Summary of the method: (§1)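 Cell lines grown in Iscove's MDM with 5% FCS, 50 µM 2-mercaptoethanol, penicillin and streptomycin; suspension lines kept at 0.5-1.5 × 10^6 cells/mL, adherent lines subconfluent. Cells seeded in triplicate at 10^4 cells/100 µL. Compounds were dissolved in water and added immediately at 0 to 100 µM final. WST.1 read at 440 nm on day 3; IC50 taken from OD versus concentration plots.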

[2] = Antitumor activity against human MDA468 cells after 3 days by WST1 assay; assay type: functional, cell-based; conditions: MDA-MB-468, 72 h; summary of the method: as §1
[3] = system: T47D; test: Antitumor activity against human T47D cells up to 50 uM after 3 days by WST1 assay; assay type: functional, cell-based; summary of the method: as §1
[4] = system: SNB-19; test: Antitumor activity against human SNB19 cells up to 50 uM after 3 days by WST1 assay; assay type: functional, cell-based; summary of the method: as §1
[5] = system: MCF7; test: Antitumor activity against human MCF7 cells up to 50 uM after 3 days by WST1 assay; assay type: functional, cell-based; summary of the method: as §1
[6] = Antitumor activity against human OCI-AML1 cells after 3 days by WST1 assay; assay type: functional, cell-based; conditions: ML1, 72 h; summary of the method: as §1
[7] = system: OVCAR-4; test: Antitumor activity against human OVCAR4 cells after 3 days by WST1 assay; assay type: functional, cell-based; conditions: for IC50: OVCAR-4, 72 h; summary of the method: as §1
[8] = system: MDA-MB-468; test: Antitumor activity against human MDA468 cells up to 50 uM after 3 days by WST1 assay; assay type: functional, cell-based; summary of the method: as §1
[9] = Antitumor activity against human OCI-My 2 cells after 3 days by WST1 assay; assay type: functional, cell-based; conditions: 72 h; summary of the method: as §1
[10] = Antitumor activity against human SKW3 cells after 3 days by WST1 assay; assay type: functional, cell-based; conditions: SKW3, 72 h; summary of the method: as §1
[11] = system: Hs-578T; test: Antitumor activity against human Hs 578T cells up to 50 uM after 3 days by WST1 assay; assay type: functional, cell-based; summary of the method: as §1
[12] = system: COLO 205; test: Antitumor activity against human COLO205 cells after 3 days by WST1 assay; assay type: functional, cell-based; conditions: for IC50: COLO 205, 72 h; summary of the method: as §1
[13] = system: PC-3; test: Antitumor activity against human PC3 cells up to 50 uM after 3 days by WST1 assay; assay type: functional, cell-based; summary of the method: as §1
[14] = Antitumor activity against human LOX cells after 3 days by WST1 assay; assay type: functional, cell-based; conditions: 72 h; summary of the method: as §1
[15] = Cytotoxicity against human CCD-967 cells up to 50 uM after 3 days by WST1 assay; assay type: cell-based; conditions: ccd-967, 72 h
Summary of the method: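 Cells grown in Iscove's MDM with 5% FCS, 50 µM 2-mercaptoethanol and antibiotics, kept subconfluent if adherent. Seeded in triplicate at 10^4 cells/100 µL with compounds (in water) added at once, 0 to 100 µM final. WST.1 formazan read at 440 nm on day 3; IC50 from OD versus concentration.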

[16] = system: MCF7; test: Antitumor activity against human MCF7 cells after 3 days by WST1 assay; assay type: functional, cell-based; conditions: MCF7, 72 h; summary of the method: as §1
[17] = Antitumor activity against human OCI-LY7 cells after 3 days by WST1 assay; assay type: functional, cell-based; conditions: OCI-Ly7, 72 h; summary of the method: as §1

| SMILES | IC50 [1] [µM] | IC50 [2] [µM] | Activity [3] | Activity [4] | Activity [5] | IC50 [6] [µM] | IC50 [7] [µM] | Activity [8] | IC50 [9] [µM] | IC50 [10] [µM] | Activity [11] | IC50 [12] [µM] | Activity [13] | IC50 [14] [µM] | Activity [15] | IC50 [16] [µM] | IC50 [17] [µM] | Activity [7] | Activity [12] |
| --- | --- | --- | --- | --- | --- | --- | --- | --- | --- | --- | --- | --- | --- | --- | --- | --- | --- | --- | --- |
| Cc1cc(=O)[nH]c(=O)n1[C@@H]1O[C@H](CO)[C@@H](O)[C@H]1O | > 50 | > 50 | inactive | inactive | inactive | > 50 | > 50 | inactive | > 50 | > 50 | inactive | > 50 | inactive | > 50 | Not Active | > 50 | > 50 | – | – |
| O=c1cc(NO)n([C@@H]2O[C@H](CO)[C@@H](O)[C@H]2O)c(=O)[nH]1 | > 50 | > 50 | inactive | inactive | inactive | > 50 | – | inactive | > 50 | > 50 | inactive | – | inactive | > 50 | Not Active | > 50 | > 50 | inactive | inactive |
| O=c1cc(O)n([C@@H]2O[C@H](CO)[C@@H](O)[C@H]2O)c(=O)[nH]1 | > 50 | > 50 | inactive | inactive | inactive | > 50 | > 50 | inactive | > 50 | > 50 | inactive | > 50 | inactive | > 50 | Not Active | > 50 | > 50 | – | – |
| O=c1cc(O)n([C@@H]2O[C@H](COP(=O)(O)O)[C@@H](O)[C@H]2O)c(=O)[nH]1 | > 50 | > 50 | inactive | inactive | inactive | > 50 | > 50 | inactive | > 50 | > 50 | inactive | > 50 | inactive | > 50 | Not Active | > 50 | > 50 | – | – |
| CCc1c(F)c(=O)[nH]c(=O)n1[C@@H]1O[C@H](CO)[C@@H](O)[C@H]1O | – | 5.3 | inactive | inactive | – | 2.1 | – | – | 1.4 | 1.2 | inactive | – | inactive | 4.5 | Not Active | 31.4 | 1.9 | – | – |
| O=c1cnn([C@@H]2O[C@H](COP(=O)(O)O)[C@@H](O)[C@H]2O)c(=O)[nH]1 [6-AZA-URIDINE MONOPHOSPHATE] | 16 | > 50 | inactive | inactive | inactive | 6.1 | > 50 | inactive | 18.7 | 2.8 | inactive | > 50 | inactive | 6.7 | Not Active | > 50 | > 50 | – | – |
| CC(=O)OC[C@H]1O[C@@H](n2c(I)cc(=O)[nH]c2=O)[C@H](O)[C@@H]1O | 11.7 | > 50 | inactive | inactive | – | 15.2 | > 50 | inactive | 1.3 | 1.6 | inactive | > 50 | inactive | 1.1 | Not Active | 4.4 | 36.2 | – | – |
| COC(=O)c1cc(=O)[nH]c(=O)n1[C@@H]1O[C@H](CO)[C@@H](O)[C@H]1O | > 50 | > 50 | inactive | inactive | inactive | > 50 | > 50 | inactive | 42.3 | > 50 | inactive | > 50 | inactive | > 50 | Not Active | > 50 | > 50 | – | – |
| CN(C)c1cc(=O)[nH]c(=O)[nH]1 | > 50 | > 50 | inactive | inactive | inactive | > 50 | > 50 | inactive | > 50 | > 50 | inactive | > 50 | inactive | > 50 | Not Active | > 50 | > 50 | – | – |
| [N-]=[N+]=Nc1cc(=O)[nH]c(=O)n1[C@@H]1O[C@H](CO)[C@@H](O)[C@H]1O | > 50 | > 50 | inactive | inactive | inactive | > 50 | > 50 | inactive | > 50 | > 50 | inactive | > 50 | inactive | > 50 | Not Active | > 50 | > 50 | – | – |
| O=c1[nH]c(=O)n([C@@H]2O[C@H](CO)[C@@H](O)[C@H]2O)c(I)c1F | > 50 | > 50 | inactive | inactive | inactive | > 50 | > 50 | inactive | > 50 | > 50 | inactive | > 50 | inactive | > 50 | Not Active | > 50 | > 50 | – | – |
| O=c1[nH]c(=O)n([C@@H]2O[C@H](CO)[C@@H](O)[C@H]2O)cc1F [5-FLUOROURIDINE] | – | – | inactive | inactive | inactive | – | – | inactive | – | – | inactive | – | inactive | – | Not Active | – | – | – | – |
| N#Cc1cc(=O)[nH]c(=O)n1[C@@H]1O[C@H](CO)[C@@H](O)[C@H]1O | > 50 | > 50 | inactive | inactive | inactive | > 50 | > 50 | inactive | > 50 | > 50 | inactive | > 50 | inactive | > 50 | Not Active | > 50 | > 50 | – | – |
| O=Cc1cc(=O)[nH]c(=O)n1[C@@H]1O[C@H](CO)[C@@H](O)[C@H]1O | > 50 | > 50 | inactive | inactive | inactive | > 50 | – | inactive | > 50 | > 50 | inactive | – | inactive | > 50 | Not Active | > 50 | > 50 | inactive | inactive |
| CN(C)c1cc(=O)[nH]c(=O)n1[C@@H]1O[C@H](CO)[C@@H](O)[C@H]1O | > 50 | > 50 | inactive | inactive | inactive | > 50 | > 50 | inactive | > 50 | > 50 | inactive | > 50 | inactive | > 50 | Not Active | > 50 | > 50 | – | – |
| O=c1cc(I)n([C@@H]2O[C@H](CO)[C@@H](O)[C@H]2O)c(=O)[nH]1 | > 50 | > 50 | inactive | inactive | inactive | 15.3 | > 50 | inactive | 27.8 | 18.9 | inactive | > 50 | inactive | > 50 | Not Active | > 50 | > 50 | – | – |
